Values after ≈ are worked out from the molar mass of the structure shown.
What was measured:
[1] = test system: Mycobacterium tuberculosis; assay: Antimycobacterial activity against Mycobacterium tuberculosis H37Rv at 128 ug/mL by microplate alamar blue assay; type: functional
[2] = test system: Mycobacterium tuberculosis; assay: Antimycobacterial activity against Mycobacterium tuberculosis H37Rv at 8 ug/mL by microplate alamar blue assay; type: functional
[3] = test system: Mycobacterium tuberculosis; assay: Antimycobacterial activity against Mycobacterium tuberculosis H37Rv at 2 ug/mL by microplate alamar blue assay; type: functional
[4] = test system: Mycobacterium tuberculosis; assay: Antimycobacterial activity against Mycobacterium tuberculosis H37Rv at 4 ug/mL by microplate alamar blue assay; type: functional
[5] = test system: Mycobacterium tuberculosis; assay: Antimycobacterial activity against Mycobacterium tuberculosis H37Rv at 64 ug/mL by microplate alamar blue assay; type: functional
[6] = Selectivity index, ratio of IC50 for against african green monkey VERO cells to MIC for Mycobacterium tuberculosis H37Rv; type: functional
[7] = test system: Vero; assay: Cytotoxicity against african green monkey Vero cells; type: cell-based; details: Chlorocebus sabaeus
Method in brief: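 Cytotoxicity tested on VERO cells (ATCC CCL-81) in parallel with the MIC work. Read-out is IC50 in μg/mL.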

[8] = test system: Mycobacterium tuberculosis; assay: Antimycobacterial activity against Mycobacterium tuberculosis H37Rv at 16 ug/mL by microplate alamar blue assay; type: functional
[9] = test system: Mycobacterium tuberculosis; assay: Antimycobacterial activity against Mycobacterium tuberculosis H37Rv at 32 ug/mL by microplate alamar blue assay; type: functional
[10] = test system: Mycobacterium tuberculosis; assay: Antimycobacterial activity against Mycobacterium tuberculosis H37Rv by microplate alamar blue assay; type: functional

| SMILES | inhibition at 128 µg/mL [1] [%] | inhibition at 8 µg/mL [2] [%] | inhibition at 2 µg/mL [3] [%] | inhibition at 4 µg/mL [4] [%] | inhibition at 64 µg/mL [5] [%] | Selectivity Index [6] | IC50 [7] [µg/mL] | inhibition at 16 µg/mL [8] [%] | inhibition at 32 µg/mL [9] [%] | MIC [10] [µg/mL] |
| --- | --- | --- | --- | --- | --- | --- | --- | --- | --- | --- |
| CC(C)[C@@H](C)[C@]1(C)C[C@@H]1[C@@H](C)[C@H]1CC[C@H]2[C@@H]3C(C=O)=C4C[C@@H](O)CC[C@]4(C)[C@H]3CC[C@]12C | 99 | 81 | 17 | 33 | 99 | 4.3 | 54.7 (≈ 124 µM) | 96 | 98 | 12.7 (≈ 28.8 µM) |
| CC(C)CCC[C@@H](C)[C@H]1CC[C@H]2[C@@H]3C(C=O)=C4C[C@@H](O)CC[C@]4(C)[C@H]3CC[C@]12C | 99 | 51 | 10 | 34 | 99 | >9 | > 128 | 96 | 99 | 15 (≈ 37.4 µM) |
| CC(C)[C@@H](C)CC[C@@H](C)[C@H]1CC[C@H]2[C@@H]3CC=C4C[C@@H](O)CC[C@]4(C)[C@H]3CC[C@]12C | 58 | 23 | 15 | 14 | 41 |  | > 128 | 21 | 31 | > 128 |
| CC(C)CCC[C@@H](C)[C@H]1CC[C@H]2[C@@H]3CC=C4C[C@@H](O)CC[C@]4(C)[C@H]3CC[C@]12C [CHOLESTEROL] | 57 |  |  |  | 24 |  | > 128 | 33 | 13 | > 128 |
| CC(C)[C@@H](C)CC[C@@H](C)[C@H]1CC[C@H]2[C@@H]3C(C=O)=C4C[C@@H](O)CC[C@]4(C)[C@H]3CC[C@]12C | 99 | 97 | 39 | 94 | 100 | 10.8 | 42.3 (≈ 102 µM) | 99 | 99 | 3.9 (≈ 9.4 µM) |
| CC(C)[C@@H](C)[C@]1(C)C[C@@H]1[C@@H](C)[C@H]1CC[C@H]2[C@@H]3CC=C4C[C@@H](O)CC[C@]4(C)[C@H]3CC[C@]12C | 38 |  |  |  | 18 |  | > 128 | 10 | 13 | > 128 |
| CC[C@@H](CC[C@@H](C)[C@H]1CC[C@H]2[C@@H]3C(C=O)=C4C[C@@H](O)CC[C@]4(C)[C@H]3CC[C@]12C)C(C)C | 99 | 99 | 29 | 97 | 99 | 7 | 26.6 (≈ 62 µM) | 98 | 99 | 3.8 (≈ 8.86 µM) |
| C=C(CC[C@@H](C)[C@H]1CC[C@H]2[C@@H]3C(C=O)=C4C[C@@H](O)CC[C@]4(C)[C@H]3CC[C@]12C)C(C)C [PARGUESTEROL A] | 99 | 91 | 52 | 69 | 99 | 6.5 | 51 (≈ 124 µM) | 105 | 99 | 7.8 (≈ 18.9 µM) |
| CC(C)C(=O)CC[C@@H](C)[C@H]1CC[C@H]2[C@@H]3C(C=O)=C4C[C@@H](O)CC[C@]4(C)[C@H]3CC[C@]12C | 99 | 83 | 52 | 67 | 100 | 3.2 | 43.8 (≈ 106 µM) | 92 | 96 | 13.6 (≈ 32.8 µM) |
| CO[C@H]1/C=C/O[C@@]2(C)Oc3c(C)c(O)c4c(O)c(c(/C=N/N5CCN(C)CC5)c(O)c4c3C2=O)NC(=O)/C(C)=C\C=C\[C@H](C)[C@H](O)[C@@H](C)[C@@H](O)[C@@H](C)[C@H](OC(C)=O)[C@@H]1C [RIFAMPIN] | 100 | 94 |  | 73 | 100 |  |  | 99 | 100 | 0.06 (≈ 0.0729 µM) |
| C=C(CC[C@@H](C)[C@H]1CC[C@H]2[C@@H]3CC=C4C[C@@H](O)CC[C@]4(C)[C@H]3CC[C@]12C)C(C)C |  |  |  |  | 40 |  | > 128 | 33 | 43 | 120 (≈ 301 µM) |
| CCC(CC[C@@H](C)[C@H]1CC[C@H]2[C@@H]3CC=C4C[C@@H](O)CC[C@]4(C)[C@H]3CC[C@]12C)C(C)C (single isomer, unassigned) [BETA-SITOSTEROL] | 45 | 7 | -1 | 8 | 48 |  | > 128 | 32 | 31 | > 128 |

Source: ChEMBL document CHEMBL1142462, “Synthesis and in vitro biological evaluation of ring B abeo-sterols as novel inhibitors of Mycobacterium tuberculosis” (Bioorg Med Chem Lett, 2008)
